# HIF activator – HIF pathway transcriptional activation | U2OS HRE-luciferase reporter, luminescence; normalized: DMSO 0%, desferrioxamine 100% | AID 1910 | activation, % at 7.5 µM (by protocol) | hit rate 0.32% among 300,000;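 active means mean activation of at least 10% of the iron chelator positive control signal, with at least half of replicates also reaching 10%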
# Hsp70 activator – transcriptional activators of Hsp70. HeLa Hsp70 promoter luciferase reporter, luminescence; scaled: vehicle 0, proteasome-inhibitor control 100%. AID 1203. activation, % at 10 µM. hit rate 0.04% among 200,000;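 active means activation above the mean across all tested compounds plus 3 SD, cutoff set per campaign, cut at about 5.5% in these data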;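 further: 100% = MG132 at 30 µM as the positive control and 0% = DMSO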
# Rad51 HR inh – blocks human Rad51 in homologous recombination; Q06609; hRad51 DNA strand exchange, fluorescence dequenching; inhibition, % at 10 µM; hit rate 0.085% among 200,000; AID 1385;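 active means inhibition above 40% at the single screening dose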;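 further: 0% = DMSO control wells and 100% = blanks with heterologous ssDNA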
#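 material = hRad51 filaments on single-stranded DNA | timing = filaments 15 min 37 °C, then compound 30 min | signal = FRET fluorescence dequenching, excitation 485 nm, emission 520 nm | benchmarks = control wells and blank wells on each plate | evaluation = percent inhibition relative to plate controls and blanks | compound = 10 µM final, single point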
# TAG inh – reduces triacylglycerol accumulation in H9c2 cells; Nile Red lipid (TAG) fluorescence; cells loaded with 200 µM oleic acid; inhibition, % at 12.5 µM; hit rate 0.66% among 230,000; AID 651582;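 active means pattern-corrected inhibition of lipid staining of at least 50% with the nuclear-stain viability signal not falling by more than 50%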;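 further: 0% = DMSO wells and 100% = triacsin C control wells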
# FXN GAA850 act – activators of GAA850 frataxin (FXN) promoter; HEK293 lucGAA850 FXN promoter luciferase reporter, 24 h; percent of 10 µM SAHA response; activation, % at 6 µM; hit rate 0.56% among 360,000;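 active means activation above the average of all compounds screened plus 3 SD, cutoff fixed separately per campaign, cut at about 7.5% in these data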;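 further: 0% = DMSO wells and 100% = 10 µM SAHA wells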
# ABHD5-PLIN5 inh – ABHD5-PLIN5 protein interaction inhibition | Q00G26+Q8WTS1 | Split G. princeps luciferase complementation, luminescence, 4 h | inhibition, % at 4 µM | hit rate 0.78% among 360,000 | AID 602281;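 active means inhibition above the mean inhibition across every tested compound plus 3 SD, cut at about 22% in these data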;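 further: 0% = DMSO only wells and the 100% control is not disclosed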
# ABHD5-PLIN5 conf – ABHD5-PLIN5 interaction inhibition, confirmed; shares compounds with ABHD5-PLIN5 inh; biochemical ABHD5-PLIN5 interaction, luminescence; inhibition, % at 4 µM; hit rate 67% among 2,200; AID 651612; in the data active means inhibition above about 23%;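 further: 0% = DMSO vehicle wells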
# HNF4 counter – counter-screen for ABHD5-PLIN5 inhibitors: HNF4 split-luciferase; AID 651674; hit rate 77% among 2,200; shares compounds with ABHD5-PLIN5 inh; HNF4 dimerization, luminescence, biochemical; inhibition, % at 4 µM;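 active means mean inhibition across replicate wells exceeding the computed hit threshold, cut at about 13% in these data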;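 further: light from luciferase halves that rejoin when HNF4 fusion proteins dimerize; 0% = DMSO only wells and the 100% control is not given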
# The depositor's hits bear a star; . = no result given. Compounds with a hit are over-represented: about 1.9% of the library has one in this group of screens.
SMILES,HIF activator,Hsp70 activator,Rad51 HR inh,TAG inh,FXN GAA850 act,ABHD5-PLIN5 inh,ABHD5-PLIN5 conf,HNF4 counter
CC(C)[C@H]1C(=O)O[C@H](C(C)C)C(=O)N(C)[C@@H](C(C)C)C(=O)O[C@H](C(C)C)C(=O)N(C)[C@@H](C(C)C)C(=O)O[C@H](C(C)C)C(=O)N1C,0,0,1,.,-12,-5,.,.
COC(=O)C1=C(c2ccccc2OCc2ccccc2)C[C@@H]2CC[C@H]1N2C(=O)NCc1cccc(F)c1,.,.,.,33,-3,2,.,.
Cc1cc(OC(C)C(=O)N[C@H](C(=O)O)c2ccccc2)c2c3c(c(=O)oc2c1)CCC3 (stereo partly specified),0,.,.,.,0,4,.,.
COc1ccc(S(=O)(=O)N2Cc3cnnn3-c3ccccc3C2C#N)cc1 (stereo unspecified),.,.,.,4,0,1,.,.
O=C1NC(=S)NC(=O)C1=Cc1cccn1-c1ccc(O)cc1,-2,0,6,-10,-1,24*,91*,95*
CC1(C)C(=O)C=C[C@]2(C)[C@H]3CC[C@@]4(C)[C@H](c5ccoc5)OC(=O)[C@H]5O[C@]54[C@]3(C)[C@H](O)C[C@@H]12,0,0,.,.,.,.,.,.
C=C(C)CSc1nnc([C@@H](N)Cc2c[nH]c3ccccc23)o1,0,0,5,.,-1,2,.,.
CN1CCN(c2cn[nH]c(=O)c2Cl)CC1,0,0,-6,1,0,-4,.,.
N#CC(C#N)=NNc1ccc(-n2ccc(C(F)(F)F)n2)cc1,2,.,.,-10,-10,58*,83*,71*
COC(=O)C1=Nc2ccccc2/C1=C\c1c(O)n(-c2ccc(Br)cc2)c(=O)[nH]c1=O,.,0,-12,.,3,19,.,.
COc1ccc(-n2c(O)c(C(C)=NCCCn3ccnc3)c(=O)[nH]c2=O)cc1,0,0,2,.,-5,4,.,.
O=[N+]([O-])c1c(Cl)c(Cl)c(Cl)c(Cl)c1Cl,.,.,.,-11,0,-1,.,.
COc1ccc(CCNC(=O)c2c(N)n(CCN3CCOCC3)c3nc4ccccc4nc23)cc1OC,0,0,22,.,0,25*,16,3
O=S(=O)(c1cc(Cl)cc(Cl)c1)N1Cc2cc(N3CCOCC3)ccc2-n2nncc2C1,.,.,.,.,.,-9,.,.
O=[N+]([O-])c1cc(S(=O)(=O)c2ccc(O)c([N+](=O)[O-])c2)ccc1O,36*,0,5,.,3,5,.,.
O=P1(c2ccccc2)Nc2ccccc2N1c1ccccc1 (stereo unspecified),.,.,.,26,4,2,.,.
CCCCn1c(NS(=O)(=O)c2ccc(C)cc2)c(C(=O)OCC)c2nc3ccccc3nc21,0,0,7,.,-1,-21,.,.
COC(=O)c1nc(-c2ccc3c(n2)C(=O)C(N)=C(OC)C3=O)c(N)c(-c2ccc(OC)c(OC)c2O)c1C,4,.,0,.,0,25*,-16,14*
CCC1(Cc2ccccc2)C(=O)NC(=S)N(C)C1=O (stereo unspecified),.,.,.,2,-2,-5,.,.
Cn1c(O)c(C(c2ccncc2)c2c(O)n(C)c(=S)n(C)c2=O)c(=O)n(C)c1=S,0,0,-1,-17,0,14,.,.
CCOC(=O)[C@]12Cc3c(cc(OC)c(OC)c3OC)[C@H]1N(C)C(=O)c1cc(OC)ccc12,.,.,.,.,.,23*,.,.
CCOC(=O)[C@]12Cc3cc(C)ccc3[C@H]1N(C(C)C)C(=O)c1ccccc12,.,.,.,.,.,26*,25*,21*
CCCCCN1C(=O)c2ccccc2[C@@]2(C(=O)OCC)Cc3cc(OC)ccc3[C@@H]12,.,.,.,.,.,25*,14,12
CCOC(=O)[C@]12Cc3cc(C)ccc3[C@H]1N(C1CCCCC1)C(=O)c1cc(OC)ccc12,.,.,.,.,.,61*,43*,54*
COc1cc(/C=C(/C)[N+](=O)[O-])ccc1OCc1ccccc1Cl,-3,0,.,.,-2,90*,.,.
SMILES,HIF activator,Hsp70 activator,Rad51 HR inh,TAG inh,FXN GAA850 act,ABHD5-PLIN5 inh,ABHD5-PLIN5 conf,HNF4 counter
C=CCN1C(=O)NC(=O)/C(=C\c2ccc(-c3ccccc3[N+](=O)[O-])o2)C1=O,0,0,-48,-5,4,40*,84*,82*
COc1cc(/C=C/[N+](=O)[O-])ccc1O,1,0,4,7,4,70*,86*,93*
Cn1c(O)c(/C=C2\C=Nc3ccccc32)c(=O)n(C)c1=O,1,.,.,.,0,35*,7,17*
CCOc1ccc(-c2cc(C)[n+](CCc3ccc(OC)c(OC)c3)c(-c3ccc(OCC)cc3)c2)cc1,2,.,.,.,-4,24*,7,10
COC(=O)C1=Nc2ccccc2/C1=C\c1c(O)n(-c2ccc(OC)cc2)c(=O)[nH]c1=O,0,0,6,.,0,38*,.,.
O=C1NC(=O)N(c2ccccc2)C(=O)/C1=C\c1ccccc1[N+](=O)[O-],0,.,-27,8,0,24*,78*,80*
CC1=C(N2CC2)C(=O)C(CO)=C(N2CC2)C1=O,.,.,.,107,-14,-8,.,.
CCN1C(=O)CC(c2cccnc2)=Nc2ccccc21,-1,0,29,17,-1,-6,.,.
CC(C)C12CN3CCN(CC(C3)C1O)C2 (stereo unspecified),0,1,.,.,0,2,.,.
CCOP(=O)(OCC)OCC,.,.,.,.,1,4,.,.
Cc1cccc(N2C(=O)NC(=O)/C(=C\c3ccc(N4CCOCC4)cc3)C2=O)c1,2,.,-12,-4,0,3,.,.
O=C(NC1CCCCC1)N1Cc2cc(N3CCOCC3)ccc2-n2nncc2C1,.,.,.,.,.,1,.,.
CC(C)OS(C)(=O)=O,.,.,.,.,2,0,.,.
N#CCCn1cc(C=C2C(=O)NC(=O)NC2=O)c(-c2ccccc2)n1,-1,0,8,7,2,23*,51*,84*
CC(C)COP(=O)(OCC(C)C)C(O)c1cccnc1 (stereo unspecified),0,0,.,.,1,1,.,.
CSc1ccc(C(=O)C2CCCN(Cc3cnc(SC)nc3)C2)cc1 (stereo unspecified),0,0,1,.,2,3,.,.
Nc1c(C(=O)NCc2ccco2)c2nc3ccccc3nc2n1Cc1ccccc1,0,1,.,.,2,25*,35*,36*
O=C1NC(=O)C(=Cc2ccc(Cl)cc2)C(=O)N1,.,.,.,.,.,27*,76*,75*
CC1(C)CC(CCNCc2ccc3c(c2)OCO3)(Cc2ccccc2)CCO1 (stereo unspecified),0,0,-6,0,-2,0,.,.

# Compound activity: PubChem BioAssay, several laboratories
